Data on 2 compounds can be found in ChEMBL document CHEMBL3259519, “Targeting triple-negative breast cancer cells with 6,7-bis(hydroxymethyl)-1H,3H-pyrrolo[1,2-c]thiazoles” (Eur J Med Chem, 2014).

Holding throughout (assay type): functional, cell-based
Experiment [1] relates to HCC1806. Description: Antiproliferative activity against ER, PR, HER2-deficient human HCC1806 cells as growth inhibition after 48 hrs by MTT assay. The settings on record: HCC1806, 48 h. The gist of the method:
(§1)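 Cells were seeded at 2x10^4/well and left to attach overnight. Compounds in DMSO were diluted in medium and applied for 24, 48, 72 or 96 h. Cells were then PBS-washed and given 0.5 mg/mL MTT (pH 7.4) at 37 °C for 4 h. Formazan was dissolved in acid isopropanol. IC50 came from dose-response curves by exponential decay fitting (r2>0.9), with 95% CI.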

In experiment [2] the test system is MCF7. Description: Antiproliferative activity against human MCF7 cells expressing ER and BRCA2 assessed as growth inhibition after 96 hrs by MTT assay. The conditions noted are these: MCF7, 96 h. The procedure, abridged:
as §1
(Tetrazolium dyes change colour on reduction, which living cells bring about.)

In experiment [3] the test system is MCF7. As to the kind of experiment: Antiproliferative activity against human MCF7 cells expressing ER and BRCA2 assessed as growth inhibition after 72 hrs by MTT assay. The conditions noted are these: MCF7, 72 h. The procedure, abridged: as §1
Experiment [4] relates to HCC1806. As to the kind of experiment: Antiproliferative activity against ER, PR, HER2-deficient human HCC1806 cells as growth inhibition after 96 hrs by MTT assay. The conditions noted are these: HCC1806, 96 h. The procedure, abridged:
as §1

Experiment [5] concerns HCC1954. Description: Antiproliferative activity against human HCC1954 cells expressing HER2 assessed as growth inhibition after 24 hrs by MTT assay. The settings on record: HCC1954, 24 h. The procedure, abridged:
as §1

In experiment [6] the test system is HCC1954. Description: Antiproliferative activity against human HCC1954 cells expressing HER2 assessed as growth inhibition after 72 hrs by MTT assay. The conditions noted are these: HCC1954, 72 h. The gist of the method:
as §1

In experiment [7] the test system is MCF7. Description: Antiproliferative activity against human MCF7 cells expressing ER and BRCA2 assessed as growth inhibition after 24 hrs by MTT assay. The settings on record: MCF7, 24 h. The procedure, abridged:
as §1

Experiment [8] deals with HCC1806. Description: Antiproliferative activity against ER, PR, HER2-deficient human HCC1806 cells as growth inhibition after 24 hrs by MTT assay. The conditions noted are these: HCC1806, 24 h. The procedure, abridged: as §1
Experiment [9] concerns HCC1954. As to the kind of experiment: Antiproliferative activity against human HCC1954 cells expressing HER2 assessed as growth inhibition after 96 hrs by MTT assay. The conditions noted are these: HCC1954, 96 h. The procedure, abridged: as §1
Experiment [10] relates to HCC1954. As to the kind of experiment: Antiproliferative activity against human HCC1954 cells expressing HER2 assessed as growth inhibition after 48 hrs by MTT assay. The conditions noted are these: HCC1954, 48 h. The procedure, abridged: as §1
Experiment [11] deals with MCF7. Description: Antiproliferative activity against human MCF7 cells expressing ER and BRCA2 assessed as growth inhibition after 48 hrs by MTT assay. The settings on record: MCF7, 48 h. The gist of the method: as §1
Experiment [12] has as its system HCC1806. Description: Antiproliferative activity against ER, PR, HER2-deficient human HCC1806 cells as growth inhibition after 72 hrs by MTT assay. The conditions noted are these: HCC1806, 72 h. The procedure, abridged: as §1

Molecules are shown by their SMILES. pIC50: −log10 of the molar value. Where only a bound is given, the exact number is not on record here.

By pIC50 is commonly meant −log10 of the IC50, conventionally taken in molar units. `Cc1c(CO)c(CO)c2n1[C@H](c1ccccc1)SC2(C)C`: the negative logarithm of the IC50 (pIC50) was 4.38 in [1]; below 4.00 in experiment [2]; below 4.00 in experiment [3]; 4.67 in experiment [4]; 4.00 in [5]; 4.25 in experiment [6]. Further, the pIC50 in [7] is below 4.00; in experiment [8] it was below 4.00; in experiment [9] it was 4.47; in experiment [10] it was 4.16; in experiment [11] it was below 4.00; in experiment [12] it was 4.57.

Regarding `Cc1c(CO)c(CO)c2n1[C@H](c1ccccc1)SC2`, the pIC50 in experiment [1] was 4.20; in experiment [4] it was 4.54; in experiment [5] it was below 4.00; in experiment [6], 4.83; in experiment [8], below 4.00; in [9], 4.93. Also, the pIC50 in [10] is 4.25; in experiment [12], 4.11.
